≈ marks a conversion by molar mass, not a printed value.
Tests used:
[1] = Drug degradation in human hepatocytes assessed as 5-hydroxy-indazole formation at 10 uM up to 120 mins by LC-MS/MS analysis; format: ADME, cell-based, Hepatocyte; details: 2 h
[2] = Drug degradation in dog hepatocytes assessed as 5-hydroxy-indazole formation at 10 uM up to 120 mins by LC-MS/MS analysis; format: ADME, cell-based, Canis lupus familiaris, Hepatocyte; details: 2 h
[3] = Drug degradation in rat hepatocytes assessed as 5-hydroxy-indazole formation at 10 uM up to 120 mins by LC-MS/MS analysis; format: ADME, cell-based, Hepatocyte; details: 2 h
[4] = Intrinsic clearance in human hepatocytes assessed per million cells; format: ADME, cell-based, Hepatocyte; details: read-out: CLH
[5] = Lipophilicity, log D of the compound by chromatography; format: physicochemical
[6] = Drug degradation in dog hepatocytes at 10 uM up to 120 mins by LC-MS/MS analysis; format: ADME, cell-based, Canis lupus familiaris, Hepatocyte; details: 2 h
[7] = Drug degradation in human hepatocytes at 10 uM up to 120 mins by LC-MS/MS analysis; format: ADME, cell-based, Hepatocyte; details: 2 h
[8] = Drug degradation in rat hepatocytes at 10 uM up to 120 mins by LC-MS/MS analysis; format: ADME, cell-based, Hepatocyte; details: 2 h
[9] = Solubility of the compound in phosphate buffer at pH 7.4 using liquid sample at 20 degreeC; format: physicochemical
Procedure, shortened: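 Solubility measured in 0.1 M phosphate buffer at pH 7.4 and 20 °C, starting from a 10 mM DMSO stock solution.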

[10] = Solubility of the compound in phosphate buffer at pH 7.4 using solid sample at 23 degreeC; format: physicochemical
Procedure, shortened: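 Solubility measured in 0.1 M phosphate buffer at pH 7.4 and 23 °C, starting from crystalline solid.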

[11] = test system: Lung; assay: Drug uptake in Wistar Han rat lung at 0.1 umol/kg, administered as dry powder inhalation after 4 hrs by LC-MS/MS analysis; format: ADME; details: in vivo, inhaled_or_intranasal
[12] = test system: Lung; assay: Drug uptake in Wistar Han rat lung at 0.1 umol/kg, administered as dry powder inhalation after 24 hrs by LC-MS/MS analysis; format: ADME, tissue-based; details: in vivo, inhaled_or_intranasal
[13] = Mean residence time in Wistar Han rat lung at 0.1 umol/kg, administered as dry powder inhalation by LC-MS/MS analysis; format: ADME, tissue-based; details: inhaled or intranasal
[14] = Thermodynamic solubility of the compound in human intestinal fluid; format: physicochemical; details: read-out: Therm_solubility
[15] = Apparent terminal half life in Wistar Han rat lung at 0.1 umol/kg, administered as dry powder inhalation by LC-MS/MS analysis; format: ADME; details: inhaled or intranasal, read-out: betat1/2(app) (converted)
[16] = Volume of distribution at steady state in Wistar Han rat at 1 umol/kg, iv administered as bolus dose by LC-MS/MS analysis; format: ADME, organism-based; details: in vivo, read-out: Vdss
[17] = Cmax in Wistar Han rat plasma at 0.1 umol/kg, administered as dry powder inhalation by LC-MS/MS analysis; format: ADME; design: dose 0.1 umol/kg, route respiratory (INHALATION); details: inhaled or intranasal
[18] = Terminal half life in Wistar Han rat 1 umol/kg, iv administered as bolus dose by LC-MS/MS analysis; format: ADME, organism-based; details: in vivo, read-out: beta t1/2 (converted)
[19] = test system: Rattus norvegicus; assay: Toxicity in inhaled CRL:CD Sprague Dawley rat model of sephadex induced lung edema assessed as induction of thymic involution administered once per day for 4 days; details: in vivo, inhaled_or_intranasal, 96 h
Procedure, shortened: (§1)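 Thymic involution scored in the same Sephadex-challenged rats dosed by inhalation, as a sensitive marker of systemic GR agonism.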

[20] = Oral bioavailability in Wistar Han rat administered via gavage by LC-MS/MS analysis; format: ADME, organism-based; details: in vivo
[21] = Clearance in Wistar Han rat at 1 umol/kg, iv administered as bolus dose by LC-MS/MS analysis; format: ADME, organism-based; details: in vivo
[22] = AUC (0 to infinity) in Wistar Han rat lung at 0.1 umol/kg, administered as dry powder inhalation by LC-MS/MS analysis; format: ADME; design: dose 0.1 umol/kg, route respiratory (INHALATION), time infinity; details: inhaled or intranasal
[23] = test system: Lung; assay: Drug uptake in Wistar Han rat lung at 0.1 umol/kg, administered via intratracheal instillation after 4 hrs by LC-MS/MS analysis; format: ADME, tissue-based; details: in vivo, inhaled_or_intranasal
[24] = Intrinsic clearance in Wistar Han rat hepatocytes assessed per 10^6 cells; format: ADME, cell-based, Hepatocyte; details: read-out: CLH
[25] = test system: Rattus norvegicus; assay: Toxicity in inhaled CRL:CD Sprague Dawley rat model of sephadex induced lung edema assessed as induction of thymic involution administered once per day for 3 days; details: in vivo, inhaled_or_intranasal, 72 h; procedure, shortened: as §1

O=[14C](N[C@@H]1CCOC1)c1cccc(-n2ncc3cc(OS(=O)(=O)O)ccc32)c1
Drug metabolism [1]: Metabolite_Detected
Drug metabolism [2]: Metabolite_Detected
Drug metabolism [3]: Metabolite_Detected

C[C@H](NC(=O)C(F)(F)F)[C@H](Oc1ccc2c(cnn2-c2ccc(F)cc2)c1)c1cccc(OS(=O)(=O)O)c1
hepatocyte CLint [4]: < 2.7 µL/min/1e6 cells

C[C@H](NC(=O)C(C)(F)F)[C@H](Oc1ccc2c(cnn2-c2ccc(F)cc2)c1)c1ccc2c(c1)OCC2
chromatographic logD [5]: 5.7
hepatocyte CLint [4]: 14 µL/min/1e6 cells

C[C@H](NC(=O)C(C)(F)F)[C@H](Oc1ccc2c(cnn2-c2cccc([14C](=O)N[C@@H]3CCOC3)c2)c1)c1ccc2c(c1)OCCO2
Drug metabolism [1]: Metabolite_Detected
Drug metabolism [2]: Metabolite_Detected
Drug metabolism [3]: Metabolite_Detected
Drug degradation [6]: Metabolite_Detected
Drug degradation [7]: Metabolite_Detected
Drug degradation [8]: Metabolite_Detected

C[C@H](NC(=O)C(C)(F)F)[C@H](Oc1ccc2c(cnn2-c2ccc(F)cc2)c1)c1ccc2c(c1)OCOC2
chromatographic logD [5]: 5.4
hepatocyte CLint [4]: 15 µL/min/1e6 cells

C[C@H](NC(=O)C(C)(F)F)[C@H](Oc1ccc2c(cnn2-c2cccc(C(=O)N3CCC[C@@H]3C(N)=O)c2)c1)c1ccccc1
chromatographic logD [5]: 3.3
solubility [9]: 36 µM (≈ 20.7 µg/mL)
hepatocyte CLint [4]: < 2.7 µL/min/1e6 cells

C[C@H](NC(=O)C(C)(F)F)[C@H](Oc1ccc2c(cnn2-c2cccc(C(=O)NC3CCS(=O)(=O)C3)c2)c1)c1ccccc1 (stereo partly specified)
chromatographic logD [5]: 3.8
solubility thermodynamic [10]: 0.34 µM (≈ 0.203 µg/mL)
solubility [9]: 1 µM (≈ 0.597 µg/mL)
hepatocyte CLint [4]: < 2.7 µL/min/1e6 cells

C[C@H](NC(=O)C(C)(F)F)[C@H](Oc1ccc2c(cnn2-c2cccc(C(=O)N3CCC[C@@H]3C(N)=O)c2)c1)c1ccc2c(c1)OCOC2
chromatographic logD [5]: 2.9
solubility [9]: 19 µM (≈ 12 µg/mL)
hepatocyte CLint [4]: 9.7 µL/min/1e6 cells

C[C@H](NC(=O)C(F)(F)F)[C@H](Oc1ccc2c(cnn2-c2ccc(F)cc2)c1)c1cccc(O)c1
chromatographic logD [5]: 5
hepatocyte CLint [4]: 33 µL/min/1e6 cells

COc1cccc([C@@H](Oc2ccc3c(cnn3-c3ccc(F)cc3)c2)[C@H](C)NC(=O)C(F)(F)F)c1 [AZD-5423]
Drug uptake [11]: 0.7 %ID
Drug uptake [12]: 0 to 0.4 %ID
MRT [13]: 1.5 h
solubility thermodynamic [14]: 12 µM (≈ 5.85 µg/mL)
half-life [15]: 7.5 h
Vd [16]: 23 L/kg
chromatographic logD [5]: 6
Cmax [17]: 122 nM
half-life [18]: 4.7 h
ED25 [19]: 4.6 µg/kg
bioavailability [20]: 37%
clearance [21]: 38 mL/min/kg
AUC(0-inf) [22]: 18 µM·h
Drug uptake [23]: 1 %ID
hepatocyte CLint [24]: 13 µL/min/1e6 cells
hepatocyte CLint [4]: 16 µL/min/1e6 cells

CCCC1O[C@@H]2C[C@H]3[C@@H]4CCC5=CC(=O)C=C[C@]5(C)[C@H]4[C@@H](O)C[C@]3(C)[C@]2(C(=O)CO)O1 (stereo partly specified) [BUDESONIDE]
chromatographic logD [5]: 3.4
hepatocyte CLint [4]: 20 µL/min/1e6 cells

CCC(=O)O[C@]1(C(=O)SCF)[C@H](C)C[C@H]2[C@@H]3C[C@H](F)C4=CC(=O)C=C[C@]4(C)[C@@]3(F)[C@@H](O)C[C@@]21C [FLUTICASONE PROPIONATE]
Drug uptake [11]: 43 %ID
Drug uptake [12]: 1.9 %ID
MRT [13]: 6.5 h
solubility thermodynamic [14]: 0.62 µM (≈ 0.31 µg/mL)
half-life [15]: 4.5 h
Vd [16]: 31 L/kg
chromatographic logD [5]: 4.9
ED25 [25]: 3.9 µg/kg
Cmax [17]: 24 nM
half-life [18]: 3.3 h
bioavailability [20]: < 0.1%
clearance [21]: 103 mL/min/kg
AUC(0-inf) [22]: 200 µM·h
hepatocyte CLint [24]: 28 µL/min/1e6 cells
hepatocyte CLint [4]: 33 µL/min/1e6 cells

C[C@H](NC(=O)C(C)(F)F)[C@H](Oc1ccc2c(cnn2-c2cccc(C(=O)N[C@@H]3CCOC3)c2)c1)c1ccc2c(c1)OCCO2 [VELSECORAT]
Drug uptake [11]: 73 %ID
Drug uptake [12]: 32 %ID
MRT [13]: 23 h
solubility thermodynamic [14]: 0.6 µM (≈ 0.364 µg/mL)
half-life [15]: 17 h
Vd [16]: 0.16 L/kg
chromatographic logD [5]: 3.7
ED25 [25]: 40 µg/kg
Cmax [17]: 7.4 nM
half-life [18]: 0.1 h
solubility thermodynamic [10]: 0.02 µM (≈ 0.0121 µg/mL)
solubility [9]: < 0.1 µM
bioavailability [20]: < 0.1%
clearance [21]: 30 mL/min/kg
AUC(0-inf) [22]: 740 µM·h
hepatocyte CLint [24]: 34 µL/min/1e6 cells
hepatocyte CLint [4]: 29 µL/min/1e6 cells

Source: ChEMBL document CHEMBL4028861, “Selective Nonsteroidal Glucocorticoid Receptor Modulators for the Inhaled Treatment of Pulmonary Diseases” (J Med Chem, 2017)
